Our source for the Activity, EC50 and fold change (FC) values is ChEMBL document CHEMBL4014338, “Discovery of Small Molecules as Multi-Toll-like Receptor Agonists with Proinflammatory and Anticancer Activities” (J Med Chem, 2017).

SMILES strings stand for the structures. Active and inactive are the calls of the source. No cut-off for these calls is given here.

In one series the target is Toll-like receptor 3 (Homo sapiens) (UniProt O15455). Description: Agonist activity at human TLR3 expressed in HEK293 cells assessed as induction of NF-kB activation-mediated SEAP production at 30 uM after 24 hrs by HTS assay. The class given is cell-based.
Settings: not given
The method in brief: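 HTS in HEK293 cells stably expressing human TLR3 plus an NF-κB-inducible SEAP reporter, seeded at 20,000 cells/well and run in duplicate. Library compounds in DMSO at 30 μM final. Poly I:C 5 μg/mL served as positive control and cells + medium + DMSO as negative control. SEAP in supernatant read by QUANTI-Blue; assay quality judged by Z′ factor.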
For `CC1(C)C=Cc2cc(OCc3ccc([N+](=O)[O-])cc3)c(OCc3ccc([N+](=O)[O-])cc3)cc2O1`, the result was Active.

For a further series, the target named is T1, Toll-like receptor 3 (Homo sapiens, UniProt O15455).
T1 sequence (O15455 whole entry): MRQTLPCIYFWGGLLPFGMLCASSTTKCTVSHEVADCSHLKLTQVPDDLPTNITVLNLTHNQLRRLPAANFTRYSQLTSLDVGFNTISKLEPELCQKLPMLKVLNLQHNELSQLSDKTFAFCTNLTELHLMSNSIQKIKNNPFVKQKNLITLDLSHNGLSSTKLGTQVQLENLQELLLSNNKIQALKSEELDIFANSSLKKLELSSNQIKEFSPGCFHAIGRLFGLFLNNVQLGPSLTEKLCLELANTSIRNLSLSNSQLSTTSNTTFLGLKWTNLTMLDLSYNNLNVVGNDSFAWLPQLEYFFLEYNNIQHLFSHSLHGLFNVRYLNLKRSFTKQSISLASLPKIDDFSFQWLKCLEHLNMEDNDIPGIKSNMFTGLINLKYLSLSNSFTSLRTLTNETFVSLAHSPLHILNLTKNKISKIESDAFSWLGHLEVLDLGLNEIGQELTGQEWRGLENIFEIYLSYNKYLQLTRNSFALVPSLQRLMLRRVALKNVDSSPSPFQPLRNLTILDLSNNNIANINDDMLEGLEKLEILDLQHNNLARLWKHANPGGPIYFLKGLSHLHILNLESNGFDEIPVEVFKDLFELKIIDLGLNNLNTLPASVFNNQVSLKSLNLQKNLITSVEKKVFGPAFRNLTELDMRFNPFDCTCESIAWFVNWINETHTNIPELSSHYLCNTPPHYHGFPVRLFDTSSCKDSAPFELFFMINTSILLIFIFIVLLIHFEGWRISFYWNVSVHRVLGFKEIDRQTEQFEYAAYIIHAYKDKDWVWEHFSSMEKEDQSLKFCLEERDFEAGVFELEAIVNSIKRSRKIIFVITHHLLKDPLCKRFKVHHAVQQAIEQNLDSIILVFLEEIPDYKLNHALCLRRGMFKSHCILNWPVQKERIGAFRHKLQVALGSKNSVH
Description: Agonist activity at human TLR3 expressed in HEK293 cells assessed as induction of NF-kB activation-mediated SEAP production after 24 hrs by HTS assay. In kind it is cell-based.
Settings: not given
The method in brief:
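Stable HEK293 lines expressing a single hTLR plus a SEAP reporter, grown in DMEM/10% FBS with selective antibiotics. Seeded at 5 × 10^4 cells/well for 24 h at 37 °C, then treated 24 h. Supernatant mixed with QUANTI-Blue, 1 h at 37 °C, OD 620 nm. Cognate agonists: Pam3CSK4 (TLR2), poly I:C (TLR3), LPS (TLR4), FLA-BS (TLR5), R848 (TLR7). EC50 as mean ± SD.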
As a reminder, the EC50 is the midpoint of the concentration-response curve. In the case of `CC1(C)CC(O)c2cc(OCc3ccc([N+](=O)[O-])cc3)c(OCc3ccc([N+](=O)[O-])cc3)cc2O1` (stereo not given), the EC50 stood at 42.5 µM.

For `CC1(C)C=Cc2cc(OCc3ccc([N+](=O)[O-])cc3)c(OCc3ccc([N+](=O)[O-])cc3)cc2O1`, the EC50 is 22.3 µM.

Another series is filed under the species Homo sapiens. As to the kind of experiment: Activation of NF-kB in HEK293 cells assessed as SEAP production at 30 uM after 24 hrs by HTS assay. The class given is cell-based.
Settings: not given
The method in brief: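 hTLR3-transfected HEK293 cells carrying an NF-κB-inducible SEAP reporter, seeded at 20,000 cells/well in duplicate; library compounds in DMSO at 30 μM final. Poly I:C 5 μg/mL as positive control; cells + medium + DMSO as negative control. SEAP in supernatant read by QUANTI-Blue; hits ranked on RMS values.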
With `CC1(C)C=Cc2cc(OCc3ccc([N+](=O)[O-])cc3)c(OCc3ccc([N+](=O)[O-])cc3)cc2O1`, the result was inactive.

A further series concerns the target Toll-like receptor 3 (Homo sapiens) (UniProt O15455). Description: Agonist activity at human TLR3 expressed in HEK293 cells assessed as induction of NF-kB activation-mediated SEAP production at 25 uM after 24 hrs by HTS assay relative to control. In kind it is cell-based.
Settings: not given
An outline of the steps: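 hTLR3 HEK293 SEAP reporter cells seeded at 5 × 10^4 cells/well for 24 h, exposed to 25 μM for 24 h. Supernatant SEAP detected with QUANTI-Blue (1 h, 37 °C, OD 620 nm). Activation normalized to untreated cells and expressed as fold change.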
With `CC1(C)CC(O)c2cc(OCc3ccc([N+](=O)[O-])c(F)c3)c(OCc3ccc([N+](=O)[O-])c(F)c3)cc2O1` (stereo not given), the fold change (FC) stood at 2.34.

Take `COc1cc2c(cc1OCc1ccc([N+](=O)[O-])cc1)C=CC(C)(C)O2`: the fold change (FC) was 1.19.

For the compound `O=[N+]([O-])c1ccc(COc2cc3c(cc2OCc2ccc([N+](=O)[O-])cc2)OC2(C=C3)CCCCC2)cc1`, the fold change (FC) stood at 1.

With `CCC1(CC)C=Cc2cc(OCc3ccc([N+](=O)[O-])cc3)c(OCc3ccc([N+](=O)[O-])cc3)cc2O1`, the fold change (FC) worked out at 1.16.

For `CC1(C)C=Cc2cc(OCc3ccc(C(F)(F)F)cc3)c(OCc3ccc(C(F)(F)F)cc3)cc2O1`, the fold change (FC) is 0.99.

For the compound `O=[N+]([O-])c1ccc(COc2cc3c(cc2OCc2ccc([N+](=O)[O-])cc2)OC2(C=C3)CCCCCC2)cc1`, the fold change (FC) stood at 1.07.

Consider `CC1(C)CC(O)c2cc(OCc3ccc(C(F)(F)F)cc3)c(OCc3ccc(C(F)(F)F)cc3)cc2O1` (stereo not given), for which the fold change (FC) stood at 2.36.

Consider `CC1(C)CC(O)c2cc(OCc3ccc(F)c(F)c3)c(OCc3ccc(F)c(F)c3)cc2O1` (stereo not given), for which the fold change (FC) is 0.95.

For `O=[N+]([O-])c1ccc(COc2cc3c(cc2OCc2ccc([N+](=O)[O-])cc2)OC2(C=C3)CCCC2)cc1`, the fold change (FC) came to 1.22.

Take `COc1ccc(COc2cc3c(cc2OCc2ccc(OC)c(F)c2)C(=O)CC(C)(C)O3)cc1F`: the fold change (FC) worked out at 1.08.

In the case of `CC1(C)C=Cc2cc(OCc3ccccc3[N+](=O)[O-])c(OCc3ccccc3[N+](=O)[O-])cc2O1`, the fold change (FC) amounted to 1.08.

With `CC1(C)C=Cc2cc(O)c(OCc3ccc([N+](=O)[O-])cc3)cc2O1`, the fold change (FC) was 1.17.

With `COc1ccc(COc2cc3c(cc2OCc2ccc(OC)c(F)c2)C(O)CC(C)(C)O3)cc1F` (stereo not given), the fold change (FC) turned out to be 1.34.

Regarding `CC1(C)C=Cc2cc(OC(=O)c3ccc([N+](=O)[O-])cc3)c(OC(=O)c3ccc([N+](=O)[O-])cc3)cc2O1`, the fold change (FC) is 1.65.

For the compound `CC1(C)CC(=O)c2cc(OCc3ccc([N+](=O)[O-])cc3)c(OCc3ccc([N+](=O)[O-])cc3)cc2O1`, the fold change (FC) was determined as 1.76.

With `CC1(C)C=Cc2cc(OCc3ccccc3)c(OCc3ccccc3)cc2O1`, the fold change (FC) is 1.09.

With `CC1(C)C=Cc2cc(OCc3cccc([N+](=O)[O-])c3)c(OCc3cccc([N+](=O)[O-])c3)cc2O1`, the fold change (FC) stood at 1.1.

`CC1(C)CC(=O)c2cc(OCc3ccc([N+](=O)[O-])c(F)c3)c(OCc3ccc([N+](=O)[O-])c(F)c3)cc2O1`: the fold change (FC) stood at 1.22.

`COc1ccc(COc2cc3c(cc2OCc2ccc(OC)c(F)c2)OC(C)(C)C=C3)cc1F`: the fold change (FC) is 1.06.

As for `CC1(C)CC(O)c2cc(OCc3ccc([N+](=O)[O-])cc3)c(OCc3ccc([N+](=O)[O-])cc3)cc2O1` (stereo not given), the fold change (FC) amounted to 2.5.

Turning to `CC1(C)C=Cc2cc(OCc3ccc(F)c(F)c3)c(OCc3ccc(F)c(F)c3)cc2O1`, the fold change (FC) amounted to 0.99.

In the case of `CC1(C)C=Cc2cc(OCc3ccc([N+](=O)[O-])cc3)c(OCc3ccc([N+](=O)[O-])cc3)cc2O1`, the fold change (FC) came out at 5.34.

Consider `CC1(C)C=Cc2cc(OCc3ccc([N+](=O)[O-])c(F)c3)c(OCc3ccc([N+](=O)[O-])c(F)c3)cc2O1`, for which the fold change (FC) turned out to be 1.24.

As to `CC1(C)CC(=O)c2cc(OCc3ccc(C(F)(F)F)cc3)c(OCc3ccc(C(F)(F)F)cc3)cc2O1`, the fold change (FC) is 1.19.

Take `CC1(C)CC(=O)c2cc(OCc3ccc(F)c(F)c3)c(OCc3ccc(F)c(F)c3)cc2O1`: the fold change (FC) came to 1.22.

Another series has as its system HEK293. Description: Cytotoxicity against HEK293 cells at 25 uM. In kind it is cell-based. Conditions: human, hek293, 25 µM.
For `CC1(C)C=Cc2cc(OCc3ccc([N+](=O)[O-])cc3)c(OCc3ccc([N+](=O)[O-])cc3)cc2O1`, the Activity entry is recorded as “Non-Toxic”.
